SMILES strings stand for the structures.

One experiment relates to HeLa. The experiment in a line: Cytotoxicity against human HeLa cells after 72 hrs by MTT assay. Format: functional, cell-based. A digest of the protocol: (§1)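 Cells in RPMI-1640 were exposed to compound for 72 h, then given MTT and incubated a further 4 h at 37 °C. Formazan was dissolved in DMSO and absorbance read at 570 and 630 nm. Triplicate wells per point across three independent experiments. IC50 (50% inhibition of viability) was taken from concentration-response curves by linear regression, as the mean of three determinations.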

The test system of another experiment is DU-145 (human). The experiment in a line: Cytotoxicity against human DU145 cells after 72 hrs by MTT assay. The conditions noted are these: DU-145, 72 h.
The next experiment relates to HCT-116. The experiment in a line: Cytotoxicity against human HCT116 cells after 72 hrs by MTT assay. The format is functional, cell-based. As to conditions: HCT-116, 72 h. The procedure, abridged: as §1
The subject of another experiment is SGC-7901 (human). The experiment in a line: Cytotoxicity against human SGC7901 cells after 72 hrs by MTT assay. The conditions noted are these: SGC-7901, 72 h.
In a further experiment the test system is K562. The experiment in a line: Cytotoxicity against human K562 cells after 72 hrs by MTT assay. The format is functional, cell-based. As to conditions: K562, 72 h. The procedure, abridged:
as §1

In the case of `CCCNC(=S)N/N=C1\CC(c2ccc(O)cc2)Oc2cc(O)ccc21` (stereo not given), the IC50 with HeLa was determined as 40.2 µM; in the experiment with DU-145 (human) it was 31.2 µM; with HCT-116, 54 µM; in the experiment with SGC-7901 (human) it was 74.7 µM; in the experiment with K562, 31 µM.
Taken in the same sequence, the figures for `CC(C)NC(=S)N/N=C1\CC(c2ccc(O)cc2)Oc2cc(O)ccc21` (stereo not given) were 68.1 µM, 35.2 µM, 38.2 µM, 60.4 µM and 21.3 µM.
Taken in the same sequence, the figures for `CCCCNC(=S)N/N=C1\CC(c2ccc(O)cc2)Oc2cc(O)ccc21` (stereo not given) were over 100 µM, 50.8 µM, 49.3 µM, 57.7 µM and 17 µM.
In the case of `CC(C)(C)NC(=S)N/N=C1\CC(c2ccc(O)cc2)Oc2cc(O)ccc21` (stereo not given), the IC50 in the experiment on HeLa amounted to 50 µM; in the experiment with DU-145 (human), 31 µM; with HCT-116, 25.9 µM; in the experiment with SGC-7901 (human), 42.9 µM; with K562 it was 8.9 µM.
The like results for `CCCN(CCC)C(=S)N/N=C1\CC(c2ccc(O)cc2)Oc2cc(O)ccc21` (stereo not given) were, in that order, 75.3 µM, 32.2 µM, 41.9 µM, 62.1 µM and 12.4 µM.
On to `Oc1ccc(C2C/C(=N\NC(=S)N3CCCC3)c3ccc(O)cc3O2)cc1` (stereo not given), for which the IC50 was 65.2 µM with HeLa; 37 µM in the experiment with DU-145 (human); 52.3 µM with HCT-116; 51.7 µM with SGC-7901 (human); 17.3 µM with K562.
Taken in the same sequence, the figures for `Oc1ccc(C2C/C(=N\NC(=S)N3CCCCC3)c3ccc(O)cc3O2)cc1` (stereo not given) were 74.4 µM, 40 µM, 50.9 µM, 55.3 µM and 13.7 µM.
Taken in the same sequence, the figures for `Oc1ccc(C2C/C(=N\NC(=S)N3CCNCC3)c3ccc(O)cc3O2)cc1` (stereo not given) were over 100 µM, 22.5 µM, 79.4 µM, over 100 µM and 26.2 µM.
As for `CN1CCN(C(=S)N/N=C2\CC(c3ccc(O)cc3)Oc3cc(O)ccc32)CC1` (stereo not given), the IC50 stood at 65.8 µM in the experiment on HeLa; 10.1 µM in the experiment with DU-145 (human); 60.4 µM in the experiment with HCT-116; 98.8 µM in the experiment on SGC-7901 (human); 23.1 µM in the experiment with K562.
Taken in the same sequence, the figures for `Oc1ccc(C2C/C(=N\NC(=S)N3CCOCC3)c3ccc(O)cc3O2)cc1` (stereo not given) were 76.3 µM, 52.2 µM, 63.5 µM, 84.5 µM and 29.4 µM.
The like results for `O=c1[nH]cc(F)c(=O)[nH]1` [FLUOROURACIL] were, in that order, 9.7 µM, 2.95 µM, 1.93 µM, 2.19 µM and 45.4 µM.
On to `O=C1C[C@@H](c2ccc(O)cc2)Oc2cc(O)ccc21` [LIQUIRTIGENIN], for which the IC50 was over 100 µM in the experiment with HeLa; 92.4 µM in the experiment on DU-145 (human); 37.2 µM in the experiment with HCT-116; over 100 µM with SGC-7901 (human); over 100 µM in the experiment on K562.

(Values after ChEMBL document CHEMBL1208677, “Synthesis and antitumor activity of liquiritigenin thiosemicarbazone derivatives” (Eur J Med Chem, 2010).)
